According to ChEMBL document CHEMBL1152353, “Pyrimido[5,4-e][1,2,4]triazine-5,7(1H,6H)-dione derivatives as novel small molecule chaperone amplifiers” (Bioorg Med Chem Lett, 2009):
Active and inactive are the calls of the source. The calls are words filed in the database; no cut-off is given here.

Experiments:
[1] = test system: SK-N-SH; experiment: Cytoprotection against rotenone stress-induced toxicity in human SK-N-SH cells assessed as increase in cell viability after 48 hrs by MTS assay relative to control; assay type: functional; set-up: concentration or dose not given beside the values
Method in brief: (§1)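 SK-N-SH neuroblastoma cells (within passage 6) seeded in DMEM with 0.1% FBS for 18 h, then fresh medium with 200 nM rotenone (final) plus compound, 0.019 to 10 µM. Incubated 48 h, then MTS viability read. Cytoprotection expressed as viability increase over the rotenone DMSO control; EC50 = concentration giving half-maximal protection. Data averaged over multiple tests.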

[2] = Cytotoxicity against human SK-N-SH cells after 72 hrs by MTS assay; assay type: cell-based
Method in brief: (§2)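 HeLa (8000 cells/well) or SK-N-SH (14,000 cells/well) cells seeded in DMEM with 10% FBS for 18 h. Compound added at 1:200 dilution, final 0.3 to 80 µM, 0.5% v/v DMSO. Exposure 72 h, then MTS/PMS for 4 h, SDS to 1.4% w/v, absorbance at 492 nm. CC50 = concentration giving half-maximal cytotoxicity.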

[3] = (§3) Cytotoxicity against human HeLa cells after 72 hrs by MTS assay; assay type: cell-based; conditions: HeLa cells; method in brief: as §2
[4] = molecular target: T1, Heat shock factor protein 1 (Homo sapiens) (UniProt Q00613); experiment: Amplification of HSF1 transcriptional activity in human HeLa cells assessed as granule formation pretreated for 3 hrs by immunocytochemical staining; assay type: cell-based
T1 sequence (whole entry): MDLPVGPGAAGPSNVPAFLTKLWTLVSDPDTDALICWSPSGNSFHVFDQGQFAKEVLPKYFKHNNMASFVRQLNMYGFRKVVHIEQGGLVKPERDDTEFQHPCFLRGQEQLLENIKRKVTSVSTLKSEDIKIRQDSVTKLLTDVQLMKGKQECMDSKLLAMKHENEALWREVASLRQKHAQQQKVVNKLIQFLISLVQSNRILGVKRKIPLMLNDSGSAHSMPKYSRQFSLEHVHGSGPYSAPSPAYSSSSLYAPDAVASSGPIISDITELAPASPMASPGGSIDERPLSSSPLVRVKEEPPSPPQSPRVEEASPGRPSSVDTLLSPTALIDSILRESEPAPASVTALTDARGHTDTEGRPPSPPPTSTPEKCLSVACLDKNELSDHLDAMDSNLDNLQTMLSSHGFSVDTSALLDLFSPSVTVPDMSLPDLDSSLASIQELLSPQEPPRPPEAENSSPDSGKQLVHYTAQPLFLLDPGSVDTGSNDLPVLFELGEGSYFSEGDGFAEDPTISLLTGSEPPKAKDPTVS
Method in brief: (§4)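 HeLa cells pretreated with compound 1 h, then mild heat shock 41 °C for 2 h, no recovery; control arm pretreated 3 h at 37 °C without heat shock. Compound diluted 200-fold, 0.3 to 80 µM range.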

[5] = test system: SK-N-SH; experiment: Cytoprotection against rotenone stress-induced toxicity in human SK-N-SH cells after 48 hrs by MTS assay; assay type: functional, cell-based; method in brief: as §1
[6] = test system: SK-N-SH; experiment: Cytoprotection against rotenone stress-induced toxicity in human SK-N-SH cells at 1.25 uM after 48 hrs by MTS assay; assay type: functional; method in brief: as §1
[7] = test system: HeLa; experiment: Cytotoxicity against human HeLa cells at 80 uM after 72 hrs by MTS assay; assay type: cell-based; method in brief: as §2
[8] = test system: HeLa; experiment: as §3; assay type: cell-based; conditions: hela, 72 h; method in brief: as §2
[9] = Therapeutic index, ratio of […]; assay type: cell-based; conditions: read-out: FC
[10] = Therapeutic index, ratio of CC50 for human SK-N-SH cells to EC50 for human SK-N-SH cells; assay type: cell-based; conditions: read-out: Ratio CC50/EC50
[11] = molecular target: T2, Heat shock factor protein 1 (Homo sapiens, UniProt Q00613); experiment: Amplification of HSF1 transcriptional activity in human heat shock-induced HeLa cells assessed as granule formation treated 1 hr before heat shock challenge measured after 2 hrs without recovery time by immunocytochemical staining; assay type: cell-based
T2 sequence (Q00613 whole entry): T1 sequence (whole entry)
Method in brief: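 HeLa cells given compound 1 h before mild heat shock at 41 °C for 2 h, no recovery; compound diluted 200-fold, 0.3 to 80 µM. Unstressed control plates kept at 37 °C for 3 h. HSF1 immunocytochemical staining, imaged at 10×.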

[12] = test system: SK-N-SH; experiment: Cytoprotection against rotenone stress-induced toxicity in human SK-N-SH cells assessed as increase in cell survival at 0.625 after 48 hrs by MTS assay relative to control; assay type: functional; method in brief: as §1
[13] = molecular target: T1, Heat shock factor protein 1 (Homo sapiens); experiment: Amplification of HSF1 transcriptional activity in human HeLa cells assessed as […] granule count at 80 uM by immunocytochemical staining; assay type: cell-based; method in brief: as §4
[14] = test system: SH-SY5Y; experiment: Cytoprotection against oxygen-glucose deprivation-induced cytotoxicity in human SH-SY5Y cells at 1 uM after 28 hrs by MTS assay; assay type: functional
Method in brief: (§5)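 SH-SY5Y cells plated on collagen I-coated wells, grown 16–24 h in complete medium, washed twice in deoxygenated glucose- and serum-free medium; compound added within 1 h before OGD. Chambers flushed with 95% N₂/5% CO₂, residual O₂ <1%, held at 37 °C for 28 h. MTS viability; cytoprotection = (MTS_compound − MTS_DMSO)/MTS_DMSO × 100% versus OGD DMSO control.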

[15] = test system: SH-SY5Y; experiment: Cytoprotection against oxygen-glucose deprivation-induced cytotoxicity in human SH-SY5Y cells at 0.5 uM after 28 hrs by MTS assay; assay type: functional; method in brief: as §5
[16] = test system: SH-SY5Y; experiment: Cytoprotection against oxygen-glucose deprivation-induced cytotoxicity in human SH-SY5Y cells at 2.5 uM after 28 hrs by MTS assay; assay type: functional; method in brief: as §5
[17] = test system: SK-N-SH; experiment: Cytoprotection against rotenone stress-induced toxicity in human SK-N-SH cells at 0.16 uM after 48 hrs by MTS assay; assay type: functional
Method in brief: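 SK-N-SH cells (within passage 6) seeded in DMEM with 0.1% FBS for 18 h, then fresh medium with rotenone (final 200 nM) plus compound (range from 0.019 up to 10). Incubated 48 h, viability by MTS; cytoprotection as viability increase over DMSO-plus-rotenone control.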

[18] = test system: SK-N-SH; experiment: Cytoprotection against rotenone stress-induced toxicity in human SK-N-SH cells at 0.63 uM after 48 hrs by MTS assay; assay type: functional; method in brief: as §1
[19] = Homo sapiens, SK-N-SH, 48 h, read-out: EC50

| SMILES | Activity [1] | CC50 at 72 h [2] [µM] | CC50 at 72 h [3] [µM] | Activity [4] | EC50 [5, 19] [nM] | also measured |
| --- | --- | --- | --- | --- | --- | --- |
| CCCCn1nc(-c2ccc(C)o2)nc2c(=O)n(C)c(=O)nc1-2 | 23% | 5.3 | 7.8 | inactive | 330 |  |
| CCCCn1nc(-c2ccc(C)o2)[n+]([O-])c2c(=O)n(C)c(=O)nc1-2 | 49% | 6.6 | 9 | inactive |  | Activity [6]: 49% |
| CCCCn1nc(-c2ccccc2)nc2c(=O)n(C)c(=O)nc1-2 | 58% | 9.8 | 18.5 | inactive | 490 |  |
| CCn1nc(-c2ccc(C)o2)[n+]([O-])c2c(=O)n(C)c(=O)nc1-2 | 56% | 3.3 | 9.8 | inactive |  | Activity [6]: 56% |
| CCCCn1nc(-c2nc3ccccc3[nH]2)nc2c(=O)n(C)c(=O)nc1-2 | 59% | 13.1 |  | inactive | 1900 | Activity [7]: 76%; Activity [8]: Not Active |
| CCn1nc(-c2ccc(C)s2)nc2c(=O)n(C)c(=O)nc1-2 | 50% | 63.5 | 22.2 | inactive | 1330 | selectivity ratio [9]: ≤ 7; selectivity ratio [10]: ≤ 48 |
| CCCCn1nc(-c2ccc(C)s2)[n+]([O-])c2c(=O)n(C)c(=O)nc1-2 | 27% | 7.2 | 6.6 | inactive | 190 |  |
| CCCCn1nc(-c2ccc[nH]2)[n+]([O-])c2c(=O)n(C)c(=O)nc1-2 | 49% | 1.5 | 6.3 | inactive | 640 |  |
| CCCCn1nc(-c2ccc(C)s2)nc2c(=O)n(C)c(=O)nc1-2 | 44% | 18.2 | 15.3 | inactive |  | Activity [6]: 44% |
| Cn1c(=O)nc2[nH]nc(-c3cccs3)nc-2c1=O | inactive |  |  |  |  | EC50 [11]: Not Active; EC50 ([5]; sk-n-sh): Not Active |
| CCCCn1nc(-c2ccc3ccccc3n2)nc2c(=O)n(C)c(=O)nc1-2 | 71% | 4 | 9.5 | inactive | 290 | Activity [12]: 103% |
| CCn1nc(-c2ccc(C)o2)nc2c(=O)n(C)c(=O)nc1-2 | 50% | 8.2 | 22.3 | inactive | 1840 |  |
| CCCn1nc(-c2nc3ccccc3s2)nc2c(=O)n(C)c(=O)nc1-2 | 55% | 5.4 | 15.6 | inactive | 550 | Activity [13]: 25% |
| Cn1c(=O)nc2n(Cc3ccccc3)nc(-c3nc4ccccc4s3)nc-2c1=O | 27% | 5.6 | 7.3 | inactive | 2340 |  |
| CCCCn1nc(-c2ncc[nH]2)nc2c(=O)n(C)c(=O)nc1-2 | 56% | 1.3 | 3.6 | inactive | 300 |  |
| CCn1nc(-c2ccc(C)s2)[n+]([O-])c2c(=O)n(C)c(=O)nc1-2 | 57% | 27.2 | 15 | inactive | 1100 |  |
| CCn1nc(-c2cccs2)nc2c(=O)n(C)c(=O)nc1-2 | 53% | 9.9 | 10.5 | inactive | 410 | Activity [14]: 48%; Activity [15]: 18%; Activity [16]: 14% |
| CCn1nc(-c2ccc[nH]2)nc2c(=O)n(C)c(=O)nc1-2 | 44% | 4.3 | 10.7 | inactive | 680 |  |
| CCn1nc(-c2ncc[nH]2)nc2c(=O)n(C)c(=O)nc1-2 | 62% | 3.6 | 11.9 | inactive | 2710 |  |
| CCCCn1nc(-c2nc3ccccc3s2)nc2c(=O)n(C)c(=O)nc1-2 | 53% | 8.4 | 8.7 | inactive | 230 | Activity [14]: 38%; Activity [15]: 14%; Activity [16]: 80% |
| CCn1nc(-c2ccco2)nc2c(=O)n(C)c(=O)nc1-2 | 64% | 2.8 | 5.6 | inactive |  | Activity [6]: 64% |
| CC(C)Cn1nc(-c2nc3ccccc3s2)nc2c(=O)n(C)c(=O)nc1-2 | 67% | 3.7 | 7.9 | inactive | 270 |  |
| CC1=C(O)C(=O)C=C2C1=CC=C1[C@@]2(C)CC[C@@]2(C)[C@@H]3C[C@](C)(C(=O)O)CC[C@]3(C)CC[C@]12C [CELASTROL] | 24% | 1.6 | 3 |  |  | Activity [17]: 24%; Activity [14]: 18%; Activity [15]: 8%; Activity [16]: -22% |
| Cn1c(=O)[nH]c2nnc(-c3cccs3)nc2c1=O |  | > 80 | > 80 |  |  |  |
| CC(C)CCn1nc(-c2nc3ccccc3s2)nc2c(=O)n(C)c(=O)nc1-2 | 44% | 10.7 | 16.9 | inactive | 240 |  |
| CCCCn1nc(-c2nccs2)nc2c(=O)n(C)c(=O)nc1-2 | 55% | 1.4 | 2.5 | inactive |  | Activity [18]: 55%; Activity [14]: 23%; Activity [15]: 7%; Activity [16]: 39% |
| Cn1c(=O)nc2n(Cc3ccc(F)cc3)nc(-c3nc4ccccc4s3)nc-2c1=O | inactive | 21.3 | 23.4 | inactive |  | EC50 ([5]; sk-n-sh): Not Active |
| CCn1nc(-c2ccc[nH]2)[n+]([O-])c2c(=O)n(C)c(=O)nc1-2 | 35% | 1.9 | 5.2 | inactive | 170 |  |
